Source: ChEMBL document CHEMBL6071131, “New substituted benzoxazine derivatives as potent inducers of membrane permeability and cell death” (Bioorg Med Chem, 2024)
The source made the active and inactive calls. The rule behind the calls is not given here.

How the values were obtained:
MCF7 [1] = assay: Antiproliferative activity against human MCF7 cells incubated for 72 hrs by SRB assay; type: functional, cell-based; conditions: MCF7, 72 h
How it was run: (§1)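 Sulforhodamine B colorimetric read-out after 72 h drug exposure. Cells kept in DMEM with 10 % FBS and 1 % penicillin/streptomycin at 37 °C under 5 % CO₂, mycoplasma-checked, passaged under 6 months. Compounds given from DMSO stocks diluted in medium, final DMSO ≤ 0.1 % v/v, with DMSO-only parallel cultures as controls. IC50 reported as mean ± SD of three independent determinations, each run in duplicate.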

HCT-116 [2] = assay: Antiproliferative activity against human HCT-116 cells incubated for 72 hrs by SRB assay; type: functional, cell-based; conditions: HCT-116, 72 h; how it was run: as §1
Homo sapiens [3] = species: Homo sapiens; assay: Inhibition of human AKT assessed as residual activity at 5 uM relative to control
How it was run: (§2)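 Residual kinase activity determined with each compound at 5×10⁻⁶ and 5×10⁻⁵ M, in singlicate per kinase assay, expressed relative to uninhibited control.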

Homo sapiens [4] = species: Homo sapiens; assay: Inhibition of human AKT assessed as residual activity at 50 uM relative to control; how it was run: as §2
[5] = molecular target: 5'-AMP-activated protein kinase catalytic subunit alpha-1 (Homo sapiens) (UniProt Q13131); assay: Inhibition of human AMPK alpha-1 assessed as residual activity at 5 uM relative to control; how it was run: as §2
[6] = molecular target: 5'-AMP-activated protein kinase catalytic subunit alpha-1 (Homo sapiens) (UniProt Q13131); assay: Inhibition of human AMPK alpha-1 assessed as residual activity at 50 uM relative to control; how it was run: as §2
[7] = molecular target: Epidermal growth factor receptor (Homo sapiens) (UniProt P00533); assay: Inhibition of human EGFR assessed as residual activity at 5 uM relative to control; how it was run: as §2
[8] = molecular target: Epidermal growth factor receptor (Homo sapiens) (UniProt P00533); assay: Inhibition of human EGFR assessed as residual activity at 50 uM relative to control; how it was run: as §2
[9] = molecular target: Receptor tyrosine-protein kinase erbB-2 (Homo sapiens) (UniProt P04626); assay: Inhibition of human HER2 assessed as residual activity at 5 uM relative to control; how it was run: as §2
[10] = molecular target: Receptor tyrosine-protein kinase erbB-2 (Homo sapiens) (UniProt P04626); assay: Inhibition of human HER2 assessed as residual activity at 50 uM relative to control; how it was run: as §2
[11] = molecular target: Mitogen-activated protein kinase 1 (Homo sapiens) (UniProt P28482); assay: Inhibition of human ERK2 assessed as residual activity at 5 uM relative to control; how it was run: as §2
[12] = molecular target: Mitogen-activated protein kinase 1 (Homo sapiens) (UniProt P28482); assay: Inhibition of human ERK2 assessed as residual activity at 50 uM relative to control; how it was run: as §2
[13] = molecular target: Mitogen-activated protein kinase 8 (Homo sapiens) (UniProt P45983); assay: Inhibition of human JNK1 assessed as residual activity at 5 uM relative to control; how it was run: as §2
[14] = molecular target: Mitogen-activated protein kinase 8 (Homo sapiens) (UniProt P45983); assay: Inhibition of human JNK1 assessed as residual activity at 50 uM relative to control; how it was run: as §2
[15] = molecular target: T1, LKB1-STRAD-MO25 complex (Homo sapiens) (UniProt Q15831+Q7RTN6+Q9Y376); assay: Inhibition of human LKB1/MO25/STRADalpha assessed as residual activity at 5 uM relative to control; type: protein-complex assay; how it was run: as §2
[16] = molecular target: T1, LKB1-STRAD-MO25 complex (Homo sapiens); assay: Inhibition of human LKB1/MO25/STRADalpha assessed as residual activity at 50 uM relative to control; type: protein-complex assay; how it was run: as §2
[17] = molecular target: Mitogen-activated protein kinase 14 (Homo sapiens) (UniProt Q16539); assay: Inhibition of human P38-alpha assessed as residual activity at 5 uM relative to control; how it was run: as §2
[18] = molecular target: Mitogen-activated protein kinase 14 (Homo sapiens) (UniProt Q16539); assay: Inhibition of human P38-alpha assessed as residual activity at 50 uM relative to control; how it was run: as §2
HCT-116 [19] = assay: Induction of morphological changes in human HCT-116 cells assessed as multiple cellular remnants formation incubated for 24 hrs by SEM analysis; type: functional, cell-based
HCT-116 [20] = assay: Induction of morphological changes in human HCT-116 cells assessed as formation of vesicular bodies incubated for 24 hrs by SEM analysis; type: functional, cell-based
HCT-116 [21] = assay: Induction of morphological changes in human HCT-116 cells assessed as formation of membrane blebbing incubated for 24 hrs by SEM analysis; type: functional, cell-based
HCT-116 [22] = assay: Induction of morphological changes in human HCT-116 cells assessed as flattening of cellular structure incubated for 24 hrs by SEM analysis; type: functional, cell-based
MCF7 [23] = assay: Induction of morphological changes in human MCF7 cells assessed as formation of membrane blebbing incubated for 24 hrs by SEM analysis; type: functional, cell-based
MCF7 [24] = assay: Induction of morphological changes in human MCF7 cells assessed as formation of round vesicular bodies incubated for 24 hrs by SEM analysis; type: functional, cell-based
HCT-116 [25] = assay: Induction of apoptosis in human HCT-116 cells assessed as late apoptotic cells at 50 uM incubated for 12 hrs by Annexin V-FITC/PI staining based flow cytometry (reference value: 2.8 +/- 0.38 %); type: functional
HCT-116 [26] = assay: Induction of apoptosis in human HCT-116 cells assessed as necrotic cells at 50 uM incubated for 12 hrs by Annexin V-FITC/PI staining based flow cytometry (reference value: 3.5 +/- 0.66 %); type: functional
MCF7 [27] = assay: Induction of apoptosis in human MCF7 cells assessed as late apoptotic cells at 50 uM incubated for 12 hrs by Annexin V-FITC/PI staining based flow cytometry (reference value: 0.26 +/- 0.09 %); type: functional
MCF7 [28] = assay: Induction of apoptosis in human MCF7 cells assessed as early apoptotic cells at 50 uM incubated for 12 hrs by Annexin V-FITC/PI staining based flow cytometry (reference value: 0.33 +/- 0.12 %); type: functional
MCF7 [29] = assay: Induction of apoptosis in human MCF7 cells assessed as necrotic cells at 50 uM incubated for 12 hrs by Annexin V-FITC/PI staining based flow cytometry (reference value: 0.56 +/- 0.04 %); type: functional
HCT-116 [30] = assay: Induction of cell cycle arrest in human HCT-116 cells assessed as accumulation of cells at G2/M phase at 50 uM incubated for 12 hrs by PI staining based flow cytometry (reference value: 8.3 +/- 0.74 %); type: functional
HCT-116 [31] = assay: Induction of cell cycle arrest in human HCT-116 cells assessed as accumulation of cells at S phase at 50 uM incubated for 12 hrs by PI staining based flow cytometry (reference value: 18.7 +/- 0.5 %); type: functional
MCF7 [32] = assay: Cytotoxicity against human MCF7 cells at 50 uM incubated for 12 hrs by PI staining based flow cytometry relative to control; type: functional
MCF7 [33] = assay: Induction of morphological changes in human MCF7 cells assessed as formation of large pores in cell membrane incubated for 12 hrs by SEM analysis
HCT-116 [34] = assay: Induction of morphological changes in human HCT-116 cells assessed as pore formation in cell membrane incubated for 24 hrs by SEM analysis; type: functional, cell-based

Receptor tyrosine-protein kinase erbB-2 (Homo sapiens), sequence (P04626 whole entry): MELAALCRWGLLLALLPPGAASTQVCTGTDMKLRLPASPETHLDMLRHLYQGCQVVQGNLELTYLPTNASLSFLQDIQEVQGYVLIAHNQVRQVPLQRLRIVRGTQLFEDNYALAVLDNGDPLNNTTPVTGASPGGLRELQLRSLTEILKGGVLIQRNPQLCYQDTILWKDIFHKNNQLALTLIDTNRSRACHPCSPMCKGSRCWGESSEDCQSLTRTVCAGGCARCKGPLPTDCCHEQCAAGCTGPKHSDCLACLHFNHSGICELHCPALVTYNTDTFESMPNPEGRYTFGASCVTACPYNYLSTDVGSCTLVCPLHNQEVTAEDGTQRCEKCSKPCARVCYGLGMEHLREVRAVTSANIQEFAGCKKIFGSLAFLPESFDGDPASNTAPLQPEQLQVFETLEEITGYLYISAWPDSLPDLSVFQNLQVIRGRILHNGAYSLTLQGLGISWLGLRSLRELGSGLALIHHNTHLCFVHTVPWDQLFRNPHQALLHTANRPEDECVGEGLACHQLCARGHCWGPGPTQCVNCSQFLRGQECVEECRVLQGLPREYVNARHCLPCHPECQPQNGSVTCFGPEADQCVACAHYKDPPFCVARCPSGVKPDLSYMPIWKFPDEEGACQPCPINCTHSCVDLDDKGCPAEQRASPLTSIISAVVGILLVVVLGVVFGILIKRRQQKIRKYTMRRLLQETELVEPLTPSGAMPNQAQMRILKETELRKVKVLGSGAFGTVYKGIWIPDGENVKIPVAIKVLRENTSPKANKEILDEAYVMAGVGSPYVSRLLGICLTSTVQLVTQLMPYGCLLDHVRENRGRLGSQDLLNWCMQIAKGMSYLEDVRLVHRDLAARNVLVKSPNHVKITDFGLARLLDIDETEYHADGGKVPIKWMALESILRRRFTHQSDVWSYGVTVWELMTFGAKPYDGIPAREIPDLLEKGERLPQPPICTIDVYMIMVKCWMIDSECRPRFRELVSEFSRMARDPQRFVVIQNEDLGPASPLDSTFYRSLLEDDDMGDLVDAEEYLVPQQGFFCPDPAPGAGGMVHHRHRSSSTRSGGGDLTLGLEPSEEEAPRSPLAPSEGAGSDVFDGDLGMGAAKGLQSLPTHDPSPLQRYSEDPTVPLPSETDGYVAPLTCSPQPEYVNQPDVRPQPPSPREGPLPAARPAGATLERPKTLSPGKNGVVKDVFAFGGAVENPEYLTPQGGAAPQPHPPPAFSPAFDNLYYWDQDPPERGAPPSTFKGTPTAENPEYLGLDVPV
Mitogen-activated protein kinase 8 (Homo sapiens), sequence (P45983 whole entry): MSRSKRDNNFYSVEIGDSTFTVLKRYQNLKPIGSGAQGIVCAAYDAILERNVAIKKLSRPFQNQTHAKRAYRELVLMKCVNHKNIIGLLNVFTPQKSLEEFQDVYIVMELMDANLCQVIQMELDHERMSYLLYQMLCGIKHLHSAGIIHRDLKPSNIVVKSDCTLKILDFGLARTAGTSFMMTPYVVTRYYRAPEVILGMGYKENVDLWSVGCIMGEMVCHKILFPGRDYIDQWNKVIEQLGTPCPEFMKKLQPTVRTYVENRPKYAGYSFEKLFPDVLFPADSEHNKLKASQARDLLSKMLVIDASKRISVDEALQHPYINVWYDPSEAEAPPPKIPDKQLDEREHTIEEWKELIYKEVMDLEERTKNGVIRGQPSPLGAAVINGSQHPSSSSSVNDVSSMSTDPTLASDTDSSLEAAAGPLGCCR
5'-AMP-activated protein kinase catalytic subunit alpha-1 (Homo sapiens), sequence (Q13131 whole entry, looked up): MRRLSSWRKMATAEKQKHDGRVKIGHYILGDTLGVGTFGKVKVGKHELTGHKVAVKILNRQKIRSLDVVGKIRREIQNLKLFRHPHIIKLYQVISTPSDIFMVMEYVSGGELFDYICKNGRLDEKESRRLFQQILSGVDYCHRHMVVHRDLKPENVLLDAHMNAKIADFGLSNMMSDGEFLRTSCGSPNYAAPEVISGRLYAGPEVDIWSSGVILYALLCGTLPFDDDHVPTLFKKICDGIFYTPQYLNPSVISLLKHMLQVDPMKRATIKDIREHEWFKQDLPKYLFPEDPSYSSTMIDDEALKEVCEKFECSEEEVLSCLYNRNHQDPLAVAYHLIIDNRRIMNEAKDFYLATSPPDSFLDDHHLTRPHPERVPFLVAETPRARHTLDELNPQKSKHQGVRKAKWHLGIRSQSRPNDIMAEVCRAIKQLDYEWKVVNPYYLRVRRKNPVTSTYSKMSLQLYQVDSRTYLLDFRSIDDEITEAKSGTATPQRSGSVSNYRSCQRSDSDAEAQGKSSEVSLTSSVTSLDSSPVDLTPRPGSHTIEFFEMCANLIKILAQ
Mitogen-activated protein kinase 1 (Homo sapiens), sequence (P28482 whole entry): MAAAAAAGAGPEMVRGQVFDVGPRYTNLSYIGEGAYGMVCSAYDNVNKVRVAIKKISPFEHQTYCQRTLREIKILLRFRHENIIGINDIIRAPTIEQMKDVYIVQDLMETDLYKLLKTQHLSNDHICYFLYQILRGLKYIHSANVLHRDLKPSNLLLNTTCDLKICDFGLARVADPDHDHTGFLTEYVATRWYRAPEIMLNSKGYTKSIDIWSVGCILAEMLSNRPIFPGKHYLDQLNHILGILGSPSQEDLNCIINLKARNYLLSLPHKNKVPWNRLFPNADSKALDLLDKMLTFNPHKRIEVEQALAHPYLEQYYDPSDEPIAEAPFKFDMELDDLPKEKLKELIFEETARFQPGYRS
Mitogen-activated protein kinase 14 (Homo sapiens), sequence (Q16539 whole entry): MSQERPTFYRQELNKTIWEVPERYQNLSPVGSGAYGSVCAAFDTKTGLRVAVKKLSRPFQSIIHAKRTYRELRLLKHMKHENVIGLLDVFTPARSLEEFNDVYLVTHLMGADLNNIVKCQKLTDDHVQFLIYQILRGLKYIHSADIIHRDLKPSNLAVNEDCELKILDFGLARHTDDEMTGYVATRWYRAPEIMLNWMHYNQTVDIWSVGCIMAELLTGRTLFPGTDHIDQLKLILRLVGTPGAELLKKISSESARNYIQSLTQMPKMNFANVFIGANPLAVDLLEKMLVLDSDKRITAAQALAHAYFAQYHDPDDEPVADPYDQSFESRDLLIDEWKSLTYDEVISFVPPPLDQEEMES
Epidermal growth factor receptor (Homo sapiens), sequence (P00533 whole entry): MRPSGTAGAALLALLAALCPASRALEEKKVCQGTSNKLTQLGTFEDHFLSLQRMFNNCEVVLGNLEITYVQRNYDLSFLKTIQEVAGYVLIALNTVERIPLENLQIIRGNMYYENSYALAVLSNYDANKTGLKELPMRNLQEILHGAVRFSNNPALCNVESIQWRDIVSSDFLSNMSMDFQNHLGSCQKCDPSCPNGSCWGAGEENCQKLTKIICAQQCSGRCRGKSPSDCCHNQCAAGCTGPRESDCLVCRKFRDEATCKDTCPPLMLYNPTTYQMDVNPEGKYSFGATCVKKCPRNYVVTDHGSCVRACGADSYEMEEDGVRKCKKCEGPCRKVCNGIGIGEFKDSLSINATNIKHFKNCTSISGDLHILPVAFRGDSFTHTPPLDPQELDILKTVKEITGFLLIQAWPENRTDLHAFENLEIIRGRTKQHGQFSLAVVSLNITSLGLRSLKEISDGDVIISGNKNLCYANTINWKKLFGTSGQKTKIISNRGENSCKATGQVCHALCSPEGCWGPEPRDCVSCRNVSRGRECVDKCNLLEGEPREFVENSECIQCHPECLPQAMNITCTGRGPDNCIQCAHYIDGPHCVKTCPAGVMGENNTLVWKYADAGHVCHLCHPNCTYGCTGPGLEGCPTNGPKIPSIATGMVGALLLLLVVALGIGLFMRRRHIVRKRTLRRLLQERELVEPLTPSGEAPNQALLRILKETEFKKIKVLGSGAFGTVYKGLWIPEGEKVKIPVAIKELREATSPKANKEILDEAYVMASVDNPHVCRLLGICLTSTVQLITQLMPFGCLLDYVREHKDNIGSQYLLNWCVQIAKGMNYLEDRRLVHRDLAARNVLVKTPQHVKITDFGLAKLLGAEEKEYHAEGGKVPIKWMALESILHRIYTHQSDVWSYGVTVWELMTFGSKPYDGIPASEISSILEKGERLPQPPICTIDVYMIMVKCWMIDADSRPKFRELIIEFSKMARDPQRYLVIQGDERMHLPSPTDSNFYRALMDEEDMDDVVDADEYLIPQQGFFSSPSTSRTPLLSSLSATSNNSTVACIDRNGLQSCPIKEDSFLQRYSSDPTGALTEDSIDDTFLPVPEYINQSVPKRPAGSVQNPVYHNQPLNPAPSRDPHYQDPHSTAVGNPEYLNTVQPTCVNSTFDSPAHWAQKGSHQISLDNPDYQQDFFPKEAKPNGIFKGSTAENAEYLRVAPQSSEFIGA

| IC50 (MCF7 [1]) [µM] | IC50 (HCT-116 [2]) [µM] | Activity (Homo sapiens [3]) [%] | Activity (Homo sapiens [4]) [%] | Activity [5] [%] | Activity [6] [%] | Activity [7] [%] | Activity [8] [%] | Activity [9] [%] | Activity [10] [%] | Activity [11] [%] | Activity [12] [%] | Activity [13] [%] | Activity [14] [%] | Activity [15] [%] | Activity [16] [%] | Activity [17] [%] | Activity [18] [%] | Compound | further results |
| --- | --- | --- | --- | --- | --- | --- | --- | --- | --- | --- | --- | --- | --- | --- | --- | --- | --- | --- | --- |
| 2.27 | 4.44 | 88 | 104 | 93 | 75 | 96 | 62 | 90 | 50 | 88 | 73 | 96 | 56 | 88 | 89 | 112 | 82 | Cc1ccc(S(=O)(=O)N2CC(CCn3cnc4c(Cl)nc(Cl)nc43)Oc3ccc(C)cc32)cc1 (stereo not given) | Activity (HCT-116 [19]): Active; Activity (HCT-116 [20]): Active; Activity (HCT-116 [21]): Active; Activity (HCT-116 [22]): Active; Activity (MCF7 [23]): Active; Activity (MCF7 [24]): Active; Activity (HCT-116 [25]): 26.5%; Activity (HCT-116 [26]): 36.3%; Activity (MCF7 [27]): 77.8%; Activity (MCF7 [28]): 9.3%; Activity (MCF7 [29]): 2.1%; Activity (HCT-116 [30]): 5.3%; Activity (HCT-116 [31]): 51.25%; Activity (MCF7 [32]): 100%; Activity (MCF7 [33]): Active |
| 3.26 | 7.63 | 103 | 139 | 87 | 89 | 74 | 57 | 76 | 67 | 93 | 94 | 78 | 67 | 84 | 100 | 72 | 77 | Cc1ccc(S(=O)(=O)N2CC(CCn3cnc4c(Cl)nc(Cl)nc43)Oc3cc(Cl)ccc32)cc1 (stereo not given) | Activity (HCT-116 [19]): Active; Activity (HCT-116 [20]): Active; Activity (HCT-116 [21]): Active; Activity (HCT-116 [22]): Active; Activity (HCT-116 [34]): Active; Activity (MCF7 [23]): Active; Activity (MCF7 [24]): Active; Activity (HCT-116 [25]): 49.5%; Activity (HCT-116 [26]): 28.4%; Activity (MCF7 [27]): 87.3%; Activity (MCF7 [28]): 7.9%; Activity (MCF7 [29]): 0.83%; Activity (HCT-116 [30]): 6.67%; Activity (HCT-116 [31]): 49.2%; Activity (MCF7 [32]): 100%; Activity (MCF7 [33]): Active |
| 5.52 | 7.85 | 95 | 87 | 86 | 70 | 94 | 59 | 78 | 63 | 86 | 66 | 88 | 44 | 98 | 95 | 97 | 59 | Cc1ccc(S(=O)(=O)N2CC(CCn3cnc4c(Cl)nc(Cl)nc43)Oc3ccc(Br)cc32)cc1 (stereo not given) |  |
| 11.2 | 14.8 |  |  |  |  |  |  |  |  |  |  |  |  |  |  |  |  | Cc1ccc(S(=O)(=O)N2CC(CCn3cnc4c(Cl)ncnc43)Oc3cc(Cl)ccc32)cc1 (stereo not given) |  |
| 6.77 | 12.8 | 94 | 99 | 90 | 73 | 108 | 64 | 84 | 65 | 90 | 68 | 89 | 47 | 94 | 129 | 91 | 112 | Cc1ccc(S(=O)(=O)N2CC(CCn3cnc4c(Br)ncnc43)Oc3cc(Cl)ccc32)cc1 (stereo not given) |  |

Further lines, the compound ahead of its results:

| Compound | IC50 (MCF7 [1]) [µM] | IC50 (HCT-116 [2]) [µM] | Activity (Homo sapiens [3]) [%] | Activity (Homo sapiens [4]) [%] | Activity [5] [%] | Activity [6] [%] | Activity [7] [%] | Activity [8] [%] | Activity [9] [%] | Activity [10] [%] | Activity [11] [%] | Activity [12] [%] | Activity [13] [%] | Activity [14] [%] | Activity [15] [%] | Activity [16] [%] | Activity [17] [%] | Activity [18] [%] | further results |
| --- | --- | --- | --- | --- | --- | --- | --- | --- | --- | --- | --- | --- | --- | --- | --- | --- | --- | --- | --- |
| Cc1ccc(S(=O)(=O)N2CC(CCn3cnc4c(Cl)ncnc43)Oc3ccc(Br)cc32)cc1 (stereo not given) | 14.5 | 15.7 |  |  |  |  |  |  |  |  |  |  |  |  |  |  |  |  |  |
| Cc1ccc(S(=O)(=O)N2CC(CCn3cnc4c(Br)ncnc43)Oc3ccc(Br)cc32)cc1 (stereo not given) | 7.31 | 16.4 |  |  |  |  |  |  |  |  |  |  |  |  |  |  |  |  |  |
| Cc1ccc(S(=O)(=O)N2CC(CCn3cnc4c(Cl)ncnc43)Oc3ccc(C)cc32)cc1 (stereo not given) | 12.9 | 23.8 |  |  |  |  |  |  |  |  |  |  |  |  |  |  |  |  |  |
| Cc1ccc(S(=O)(=O)N2CC(CCn3cnc4c(Br)ncnc43)Oc3ccc(C)cc32)cc1 (stereo not given) | 4.01 | 9.4 | 89 | 106 | 90 | 86 | 97 | 67 | 99 | 55 | 81 | 74 | 84 | 52 | 95 | 131 | 93 | 70 |  |
| Cc1ccc(S(=O)(=O)N2CC(CCn3cnc4c(C(F)(F)F)ncnc43)Oc3cc(Cl)ccc32)cc1 (stereo not given) | 23 | 13.6 |  |  |  |  |  |  |  |  |  |  |  |  |  |  |  |  |  |
| Cc1ccc(S(=O)(=O)N2CC(CCn3cnc4c(C(F)(F)F)ncnc43)Oc3ccc(Br)cc32)cc1 (stereo not given) | 20.6 | 23.6 |  |  |  |  |  |  |  |  |  |  |  |  |  |  |  |  |  |
| Cc1ccc(S(=O)(=O)N2CC(CCn3cnc4c(C(F)(F)F)ncnc43)Oc3ccc(C)cc32)cc1 (stereo not given) | 31.1 | 4.63 |  |  |  |  |  |  |  |  |  |  |  |  |  |  |  |  |  |
